In ChEMBL document CHEMBL1128682, “Design and synthesis of new naphthalenic derivatives as ligands for 2-[125I]iodomelatonin binding sites” (J Med Chem, 1995):

Assays:
Melatonin receptor [1] = target: T1, Melatonin receptor (Gallus gallus, UniProt P49288+P51050+P49285); assay: Competitive binding by the displacement of 2-[125I]- Iodomelatonin binding from melatonin receptors in chicken brain membranes; type: cell membranes, Membrane
Summary of the method: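 Whole chicken brain (Redbro, 4 months) homogenized in ice-cold 50 mM Tris-HCl pH 7.4, washed twice by centrifugation, and resuspended at 5 mg protein/mL. Filtration through PEI-soaked glass fiber filters, then gamma counting. Nonspecific binding defined with 10 μM 2-iodomelatonin. Triplicates. Ki from IC50 by Cheng-Prusoff; one or two determinations.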

Melatonin receptor [2] = target: T1, Melatonin receptor; assay: Effect of compound on Melatonin receptor in chicken brain in the presence of MnCl2
Melatonin receptor [3] = target: T1, Melatonin receptor; assay: Effect of compound on Melatonin receptor in chicken brain in the presence of GTP-gamma-S

SMILES	Ki (Melatonin receptor [1]) [nM]	Ki (Melatonin receptor [2]) [nM]	Ki (Melatonin receptor [3]) [nM]
CC(=O)NCCc1ccccc1Cl	> 1000		
COc1ccc(OC)c(CCNC(C)=O)c1	69.9		
COc1cccc(CCNC(C)=O)c1	253		
COc1ccc(OC)c(CCNC(=O)C2CC2)c1	386		
CCCCC(=O)NCCc1c(OC)ccc2ccccc12	237		
COc1ccc2ccccc2c1CCNC(=O)C1CC1	19.4		
CCc1ccc(OC)c(CCNC(C)=O)c1	217		
COc1ccc2ccccc2c1CC(C)NC(=O)C(F)(F)F (stereo not given)	> 1000		
CCCCC(=O)NCCc1cc(OC)ccc1OC	> 1000		
COc1ccc(C)cc1CCNC(C)=O	192		
COc1ccc(Br)cc1CCNC(C)=O	42		

Next, values leading:

Ki (Melatonin receptor [1]) [nM]	Ki (Melatonin receptor [2]) [nM]	Ki (Melatonin receptor [3]) [nM]	SMILES
213			COc1ccccc1CCNC(C)=O
0.07			CCC(=O)NCCc1c(OC)ccc2ccc(OC)cc12
> 1000			COc1ccc(CCNC(C)=O)cc1
0.1			COc1ccc2ccc(OC)c(CCNC(C)=O)c2c1
0.4			COc1ccc2ccc(OC)c(CCNC(=O)C(F)(F)F)c2c1
0.68	0.297	2.86	CCC(=O)NCCc1c(OC)ccc2ccccc12
17.5			CCC(=O)NCCc1cc(OC)ccc1OC
> 1000			CC(=O)NCCc1cccc(F)c1
421			COc1ccc2ccccc2c1CC(C)NC(C)=O (stereo not given)
0.05			COc1ccc2ccc(OC)c(CCNC(=O)C3CC3)c2c1
321			CC(=O)NCCc1cccc2ccccc12
1.37			CCCC(=O)NCCc1c(OC)ccc2ccccc12
> 1000			CC(=O)NCCc1ccc(Cl)cc1
0.54			COc1ccc2ccccc2c1CCNC(=O)C(F)(F)F
2.68			COc1ccc2ccccc2c1CCNC(C)=O
> 1000			CC(=O)NCCc1cccc(Cl)c1
8			CCC(=O)NCCc1cc(Br)ccc1OC
